Test results published in ChEMBL document CHEMBL1158681, “Flavones and sesquiterpene lactones from Achillea atrata subsp. multifida: antimicrobial activity” (1999).
Converted amounts (≈) assume the structure as drawn. The source made the active and inactive calls. No cut-off for these calls is given here.

Columns and labels:
Bacillus subtilis = experiment: Antimicrobial activity against Bacillus subtilis IP 5832 after 24 hrs by agar well diffusion method; type: functional
Method in brief: (§1)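 Agar well diffusion: stationary-phase culture suspended in saline at approx. 10^5 cfu/mL, 200 µL spread on Mueller-Hinton agar (bacteria) or Sabouraud agar (yeast, fungi). Test samples at 50 µg/50 µL added to wells. Incubated 24 h (bacteria, yeast) or 48 h (fungi). Read-out is inhibition zone diameter.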

Candida albicans [1] = experiment: Antimicrobial activity against Candida albicans ATCC 24433 after 24 hrs by agar well diffusion method; type: functional; method in brief: as §1
Escherichia coli = experiment: Antimicrobial activity against Escherichia coli ATCC 25922 after 24 hrs by agar well diffusion method; type: functional; method in brief: as §1
Staphylococcus aureus = experiment: Antimicrobial activity against Staphylococcus aureus ATCC 25923 after 24 hrs by agar well diffusion method; type: functional, organism-based; method in brief: as §1
Aspergillus niger = experiment: Antimicrobial activity against Aspergillus niger after 48 hrs by agar well diffusion method; type: functional, organism-based; method in brief: as §1
Candida albicans [2] = experiment: Antimicrobial activity against Candida albicans ATCC 24433 after 24 hrs using sabouraud liquid medium; type: functional
Method in brief: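 Broth MIC in duplicate in Sabouraud liquid medium. Samples made up at 1 mg/mL in DMSO, then serially diluted over 100-0.1 µg/mL. Inoculum is stationary-phase culture at 10^5 cfu/mL. Incubated 37 °C for 24 h. MIC taken as the lowest concentration preventing any visible growth.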

## O=c1cc(-c2ccc(O)cc2)oc2cc(O)cc(O)c12 [APIGENIN]
Bacillus subtilis
  inhibition zone (IZ): 6 mm
Candida albicans [1]
  inhibition zone (IZ): 10 mm
Escherichia coli
  inhibition zone (IZ): 6 mm
Staphylococcus aureus
  Activity: inactive
Aspergillus niger
  Activity: inactive
Candida albicans [2]; ATCC 24433, 24 h
  MIC: 3 µg/mL (≈ 11.1 µM)

## O=c1cc(-c2ccc(O)cc2)oc2cc(O[C@@H]3O[C@H](CO)[C@@H](O)[C@H](O)[C@H]3O)cc(O)c12 [APIGETRIN]
Bacillus subtilis
  inhibition zone (IZ): 6 mm
Staphylococcus aureus
  Activity: inactive
Aspergillus niger
  Activity: inactive

## COc1ccc(-c2oc3cc(O)c(OC)c(O)c3c(=O)c2OC)cc1O [CENTAUREIDIN]
Bacillus subtilis
  inhibition zone (IZ): 6 mm
Candida albicans [1]
  inhibition zone (IZ): 11 mm
Staphylococcus aureus
  Activity: inactive
Aspergillus niger
  Activity: inactive
Candida albicans [2]; ATCC 24433, 24 h
  MIC: 3 µg/mL (≈ 8.33 µM)

## COc1ccc(-c2oc3cc(O)c(OC)c(O)c3c(=O)c2OC)cc1 [SANTIN]
Bacillus subtilis
  inhibition zone (IZ): 6 mm
Candida albicans [1]
  inhibition zone (IZ): 8 mm
Escherichia coli
  inhibition zone (IZ): 6 mm
Staphylococcus aureus
  Activity: inactive
Aspergillus niger
  Activity: inactive
Candida albicans [2]; ATCC 24433, 24 h
  MIC: 3 µg/mL (≈ 8.71 µM)

## NYSTATIN
Candida albicans [2]
  MIC: 3.12 µg/mL
